MrgX1 antagonist – human MrgX1 receptor antagonism, primary screen. Q96LB2. AID 588676. 1.3% of 310,000 active. MRGX1-HEK293 calcium flux, Fluo-4, BAM8-22 antagonism; hits give low values. B-score at 10 µM;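 active = calcium-response B-score plate-corrected more than 3 library SD below zero, starting fluorescence within 5 deviations, no agonist response on first addition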;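 also: peak minus trough fluorescence over baseline after final BAM8-22 challenge near maximal dose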
MrgX1 PAM – allosterically activates human MrgX1 receptor signaling. Q96LB2. AID 588675. B-score at 10 µM. MrgX1-HEK293, Fluo-4 calcium flux, FDSS; hits give high values. 0.63% of 310,000 active;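 active = plate-corrected calcium response at least 3 library SD above typical, normal starting fluorescence, not activating the receptor alone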;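 also: compound read alongside a low EC10 to EC30 dose of BAM8-22 agonist; peak minus trough fluorescence over baseline measured at the second addition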
RGS4 block – human RGS4 inhibition; HEK293 M3R/RGS4 inducible, Fluo-4 calcium flux; hits give high values; triggered by carbachol at its EC20; AID 463165; B-score at 10 µM; 0.45% of 310,000 active;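 active = B-score, a plate-corrected calcium signal, over three deviations above library mean, with baseline fluorescence within five deviations of library mean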;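 also: RGS4 expression induced by doxycycline in cells with stable M3 receptor; B-score is computed from the integrated fluorescence ratio over baseline after carbachol; higher B-score means a larger calcium signal and so more RGS4 inhibition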
Target sequence (P49798 whole entry, looked up): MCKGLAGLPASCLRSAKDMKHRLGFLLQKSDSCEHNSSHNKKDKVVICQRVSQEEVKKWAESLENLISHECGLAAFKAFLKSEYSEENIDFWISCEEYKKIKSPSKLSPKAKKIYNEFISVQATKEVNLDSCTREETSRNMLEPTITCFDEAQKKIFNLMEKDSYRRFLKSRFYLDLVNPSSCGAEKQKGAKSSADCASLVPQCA
RGS4 pot – RGS4 potentiation or activation; HEK293 M3R/inducible RGS4, carbachol calcium flux Fluo4; hits give low values; B-score at 10 µM; 0.92% of 310,000 active; AID 463111;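 active = B-score of the integrated calcium signal more than 4 SD below the library mean, with starting fluorescence not abnormally high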;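 also: negative B-score means reduced calcium response which marks RGS4 activation or potentiation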
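System – HEK293 FlpIn-TREx cells, stable M3R, doxycycline-inducible RGS4 · Reagent – ECmax carbachol challenge · Times – compound preincubation 20 min at room temperature before agonist · Technique – Fluo4 fluorescence kinetic imaging of calcium · Measure – B score of integrated Fluo4 ratio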
MrgX1 agonist – activates human MrgX1 receptor signaling; Q96LB2; MrgX1-HEK293 cells, Fluo-4 calcium fluorescence, agonist mode; hits give high values; B-score at 10 µM; 0.44% of 310,000 active; AID 588627;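 active = calcium response B-score plate-corrected fluorescence ratio at least 3 library SD, with starting fluorescence B-score inside 5 SD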
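Material – MrgX1-expressing HEK293 cells · Input – 15,000 cells seeded per well · Dosing – compound as first of three additions · Times – overnight seeding, then 1 h dark dye loading · Measured by – kinetic Fluo-4 NW fluorescence of intracellular calcium · Read-out – B-scored fluorescence response ratio · Benchmarks – positive and negative control wells on each plate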
The depositor's hits bear a star; i = inactive; · = no result given. Sampled rows, rich in hits. Any-hit rate of the full collection: about 3.5%.

SMILES | MrgX1 antagonist | MrgX1 PAM | RGS4 block | RGS4 pot | MrgX1 agonist
C=CCOc1ccc(/C=C/C(=O)OCC(=O)N2CCCc3ccccc32)cc1 | -9.46* | i | i | i | i
CC(C)c1ccc(C(=O)NNC(=O)c2ccncc2)cc1 | i | i | i | i | i
CC(=O)c1cc2ccc(O)cc2oc1=O | i | i | i | i | i
CN1C/C(=C\c2ccc(N3CCOCC3)cc2)C(=O)/C(=C/c2ccc(N3CCOCC3)cc2)C1 | i | i | i | i | i
O=C(O)/C=C/C(O)c1ccc(Cl)cc1 (stereo not given) | i | i | · | · | i
CCOC(=O)Nc1ccc2c(c1)N(C(=O)N1CCN(C)CC1)c1ccccc1S2 | i | i | i | -7.32* | i
O=C(Cc1c(O)c2ccccc2[nH]c1=O)NC1CCCCCC1 | i | i | i | i | i
CCOc1ccc(C2C=C(c3ccc(F)cc3)Nc3ncnn32)cc1 (stereo not given) | i | 8.36* | i | i | i
COc1ccc(C(=O)c2sc3nc(-c4ccccc4)ccc3c2N)cc1 | i | 10.7* | i | i | i
COc1ccc(C2=NN(c3nc(C(=O)O)cs3)C(O)(C(F)(F)F)C2)c(OC)c1 (stereo not given) | -6.54* | i | i | i | i
CCC(=O)N1CCc2cc(S(=O)(=O)NCCC(=O)N3CCN(c4ccccc4)CC3)ccc21 | i | i | i | i | i
COC(=O)N1C(=O)[C@](Cc2ccccc2)(c2ccccc2)N1C(=O)OC | i | i | i | i | i
CN(C)CC/C=C1/c2ccccc2Sc2c(O)cc(Cl)cc21 | i | i | i | -7.34* | i
CC(C)c1ccc(-c2csc(NC(=O)c3cccs3)c2C(=O)O)cc1 | -6.75* | 19* | i | i | i
CN(C)c1ccc(/C=C2\C(=N)N3N=C(CC(=O)N4CCCCC4)SC3=NC2=O)cc1 | i | i | i | i | 54.9*
CCOC(=O)C1CCN(C(=O)C2CCN(c3nc4ccc(OC)cc4s3)CC2)CC1 | -5.47* | i | i | i | i
CCCOc1ccc(C2C(C(=O)c3ccco3)=C(O)C(=O)N2CCCn2ccnc2)cc1 (stereo not given) | -7.47* | i | i | i | i
COc1cc(C(=O)N/N=C/c2ccc(OC(=O)c3ccccc3Cl)cc2)ccc1O | i | i | i | -10.5* | i
O=C1NCCCc2c1oc1ccc(O)cc21 | i | i | i | i | i
Oc1oc(-c2ccccc2)nc1C=Nc1cccc2ccccc12 | i | i | i | -7.15* | i
O=c1/c(=C/c2ccccn2)sc2nc3ccccc3n12 | i | i | · | · | i
O=C1c2ccccc2NC(c2cccc([N+](=O)[O-])c2)N1CCc1ccccc1 (stereo not given) | i | 15.4* | i | i | i
O=[N+]([O-])c1ccc(N/N=C/c2ccc[nH]2)cc1 | i | i | · | · | 27.1*
O=C(NC(=S)NNC(=O)c1ccccc1[N+](=O)[O-])c1ccc(Br)cc1 | i | i | i | i | i
Cn1c(=O)c(C(=O)COC(=O)c2cc(C(F)(F)F)nc3c(C(F)(F)F)cccc23)c(N)n(CC2CC2)c1=O | -7.5* | i | i | -8.93* | i
SMILES | MrgX1 antagonist | MrgX1 PAM | RGS4 block | RGS4 pot | MrgX1 agonist
CCOC(=O)C1CCN(C(=O)CCCOc2ccccc2)CC1 | i | i | i | i | i
NC(=O)c1oc2ccccc2c1NC(=O)C1CC(=O)N(c2ccccc2)C1 (stereo not given) | i | i | i | i | i
Cc1nc(NC(=O)CSc2nnc(-c3ccccc3)c(-c3ccccc3)n2)c(Cl)cc1Cl | i | i | i | -7.17* | i
COc1cccc(N2CCN(C(=O)CN(C)S(=O)(=O)c3ccc4c(c3)c(=O)n(C)c(=O)n4C)CC2)c1 | i | i | i | i | i
C=CS(=O)(=O)c1ccc(Oc2ccc(S(=O)(=O)C=C)cc2)cc1 | i | i | 21.2* | i | 31.4*
O=C(NCc1ccccn1)c1ccc(Cl)cc1Cl | i | i | i | i | i
